# Results pooled from the literature.
# Each line is one published result; the experiments were not run side by side.
# Target: Calcium/calmodulin-dependent protein kinase kinase 2 (CAMKK2, Homo sapiens, UniProt Q96RR4)
Structure (SMILES),effect on,action,method,concentration,quantity,result
Cn1cc(-c2cccc(N3CCc4c(sc5c4CC(C)(C)C5)C3=O)c2CO)cc(Nc2ccncn2)c1=O,enzyme activity,inhibitor,,1 µM,inhibition,-7%
Cc1nn(C)cc1-c1nc2c(N3CCN(Cc4ccc(Cl)cc4)CC3)c(Cl)cnc2[nH]1,binding,,competition with immobilised ligand,1 µM,remaining binding,100%
Nc1ncc(-c2nc(N3CCOCC3)nc(N3CCOCC3)n2)c(C(F)F)n1,binding,,competition with immobilised ligand,10 µM,remaining binding,65%
O=c1[nH]c2ccccc2n1C1CCN(Cc2ccc(-c3[nH]c4cc5ncnc5cc4nc3-c3ccccc3)cc2)CC1,cell-free assay,,,0.5 µM,remaining signal,112%
N#CC1(c2ccccn2)CCN(Cc2cc(C(=O)O)c(=O)n3ccccc23)CC1,cell-free assay,,competition with immobilised ligand,1 µM,remaining binding,100%
COc1ncccc1-c1cnn2ccc(N3CCN(C(=O)OC(C)C)CC3)nc12,binding,,competition with immobilised ligand,1 µM,remaining binding,88%
CC(C)(C)c1cc(C=C(C#N)C#N)cc(Br)c1O,enzyme activity,inhibitor,,0.5 µM,remaining activity,92.5%
Cn1cncc1[C@](O)(COc1ccc(C#N)cc1-c1ccc(OC(F)(F)F)cc1)c1ccc(C#N)cc1,cell-free assay,,competition with immobilised ligand,1 µM,remaining binding,100%
